Measured values reported in ChEMBL document CHEMBL5030540 (J Med Chem, 2021).
pEC50, pKi: −log10 of the molar value. The source made the active and inactive calls.

Columns and labels:
Mu-type opioid receptor [1] = target: T1, Mu-type opioid receptor (Homo sapiens, UniProt P35372); assay: Agonist activity at human MOR expressed in HEK-293T cells assessed as inhibition of forskolin-stimulated cAMP accumulation incubated for 30 mins by Glo-sensor cAMP assay relative to DAMGO; type: functional, cell-based; conditions: HEK293T
Procedure, shortened: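 HEK293T cells transiently co-transfected with human MOR and a luciferase-based cAMP biosensor. Gαi-mediated cAMP inhibition read by luminescence. […] EC50 given as pEC50 ± SEM, triplicate runs.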

Mu-type opioid receptor [2] = target: T1, Mu-type opioid receptor; assay: Agonist activity at human MOR expressed in HEK293T cells assessed as inhibition of forskolin-stimulated cAMP accumulation incubated for 30 mins by Glo-sensor cAMP assay; type: functional, cell-based
Procedure, shortened: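 HEK293T cells transiently co-transfected with human MOR and a luciferase-based cAMP biosensor. Gαi-mediated cAMP inhibition read by luminescence. EC50 given as pEC50 ± SEM, triplicate runs.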

Mu-type opioid receptor [3] = target: T1, Mu-type opioid receptor; assay: Agonist activity at human MOR receptor expressed in HTLA cells co-expressing TEV-fused-beta-arrestin2 assessed as induction of beta-arrestin2 recruitment by Tango assay relative to DAMGO; type: functional, cell-based
Procedure, shortened: (§1)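 HTLA cells expressing TEV-fused β-arrestin2 transiently transfected with a human MOR Tango construct. β-arrestin2 recruitment measured. […] Mean pEC50 ± SEM and Emax% ± SEM from triplicate runs.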

[4] = target: Mu-type opioid receptor (Mus musculus) (UniProt P42866); assay: Partial agonist activity at mouse MOR expressed in HEK293T cells assessed as Nb33 recruitment by BRET assay relative to control; type: functional, cell-based
Procedure, shortened: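 HEK293T cells transfected with murine MOR-NanoLuc (1 μg) and Nb33-Venus (4 μg) using PEI and used 48 h later. Cells in PBS given coelenterazine H (5 μM), ligand added at 5 min, BRET read 10 min later. Three-parameter fit; ≥3 independent trials in triplicate.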

[5] = target: Voltage-dependent L-type calcium channel subunit alpha-1C (Rattus norvegicus, UniProt P22002); assay: Displacement of [3H]Diltiazem from Cav1.2 in rat brain at 10 uM incubated for 120 mins by radiometric scintillation counting analysis; type: tissue-based; conditions: 2 h
Mu-type opioid receptor [6] = target: T1, Mu-type opioid receptor; assay: Partial agonist activity at human MOR expressed in HEK293T cells co-expressing Galpha-RLuc8:Gbeta:Ggamma-GFP2 assessed as maximal Gi-1 activation measured after 15 mins by BRET assay relative to control; type: functional, cell-based; conditions: filed as partial agonist
Mu-type opioid receptor [7] = target: T1, Mu-type opioid receptor; assay: Agonist activity at human MOR expressed in CHO-K1 cells co-expressing beta-arrestin2 assessed as beta-arrestin2 EFC recruitment measured after 90 mins by PathHunter assay relative to control; type: functional, cell-based
Procedure, shortened: (§2)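 CHO-K1 cells stably expressing human μOR grown to confluency and seeded overnight at 37 °C, 5% CO2. 5× dilution series of compound in Opti-MEM added for 90 min at 37 °C. Detection reagent then added for 60 min at room temperature in the dark, and chemiluminescence read.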

Mu-type opioid receptor [8] = target: T1, Mu-type opioid receptor; assay: Agonist activity at human MOR receptor expressed in HTLA cells co-expressing TEV-fused-beta-arrestin2 assessed as induction of beta-arrestin2 recruitment by Tango assay; type: functional, cell-based; procedure, shortened: as §1
Mu-type opioid receptor [9] = target: T1, Mu-type opioid receptor; assay: Partial agonist activity at human MOR expressed in HEK293T cells co-expressing Galpha-RLuc8:Gbeta:Ggamma-GFP2 assessed as Galpha-i/o activation measured after TRUPATH assay; type: functional, cell-based; conditions: filed as partial agonist
[10] = target: GABA-A receptor; anion channel (Rattus norvegicus) (UniProt O09028+P15431+P18506+P18508+P19969+P20236+P23574+P23576+P28471+P28473+P30191+P62813+P63079+P63138+Q91ZM7+Q9ES14); assay: Partial agonist activity at GABAA receptor in rat brain slice assessed as induction of receptor-mediated inhibitory postsynaptic current at 10 uM by Whole cell electrophysiology; type: tissue-based; conditions: filed as partial agonist
Procedure, shortened: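 Horizontal VTA slices (200 μm) from male Sprague–Dawley rats. Whole-cell voltage clamp at −70 mV, 33 °C, KCl internal. GABAA IPSCs isolated with 10 μM DNQX and evoked by paired pulses every 10 s. Drug (10 μM) bath applied. Mean IPSC amplitude at minutes 4–7 of drug compared with the 4 min baseline.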

Mu-type opioid receptor [11] = target: T1, Mu-type opioid receptor; assay: Agonist activity at human MOR expressed in CHO-K1 cells co-expressing beta-arrestin2 assessed as beta-arrestin2 EFC recruitment measured after 90 mins by PathHunter assay; type: functional, cell-based; procedure, shortened: as §2
[12] = Toxicity in C57BL/6 mouse model assessed as conditioned place preference at 15 mg/kg, sc; type: organism-based; conditions: in vivo
Procedure, shortened: (§3)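 Counterbalanced two-compartment place conditioning in C57BL/6J mice. […] Time on drug-paired side over a 20 min test compared with preconditioning by Welch-corrected t test.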

Mus musculus [13] = assay: Antinociceptive activity in sc dosed C57BL/6 mouse model assessed as increase in tail withdrawal latency measured at 20 mins by […] withdrawal assay; type: functional; conditions: C57BL/6, sc
Procedure, shortened: (§4)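 C57BL/6J mice given compound sc or po. 55 °C warm-water tail withdrawal with baseline latency taken first, then measured every 10 min, 15 s cutoff. % antinociception = 100 × (test − baseline)/(15 − baseline). sc doses 1, 3, 10 mg/kg (n = 8). po dose 10 mg/kg (n = 13). ED50 with 95% CI.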

[14] = Toxicity in C57BL/6 mouse model assessed as conditioned place preference at 10 mg/kg, IP; type: organism-based; conditions: in vivo; procedure, shortened: as §3
Mus musculus [15] = assay: Antinociceptive activity in C57BL/6 mouse model assessed as measuring increase in tail withdrawal latency at 10 mg/kg, po at 55 degC measured at 30 mins peak time point by […] withdrawal assay; type: functional; conditions: 0.5 h; procedure, shortened: as §4
Mus musculus [16] = assay: Antinociceptive activity in sc dosed C57BL/6 MOR knock out mouse model assessed as increase in tail withdrawal latency measured at 20 mins by radiant heat withdrawal assay; type: functional, organism-based
[17] = Toxicity in C57BL/6 mouse model assessed as hyperlocomotion at 15 times of ED50 for antinociceptive effect; conditions: in vivo
Procedure, shortened: (§5)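 Mice habituated 60 min in sealed CLAMS cages, dosed sc, and confined 5 min later. Respiration rate measured by pressure transducer and ambulation by infrared beam breaks, every 20 min. […] Expressed as % vehicle. Two-way ANOVA with Dunnett's test.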

[18] = Toxicity in C57BL/6 mouse model assessed as conditioned place aversion at 15 mg/kg, sc; type: organism-based; conditions: in vivo; procedure, shortened: as §3
[19] = Toxicity in C57BL/6 mouse model assessed as respiratory depression at 15 times of ED50 for antinociceptive effect; conditions: in vivo; procedure, shortened: as §5
Mus musculus [20] = assay: Antinociceptive activity in C57BL/6 mouse model assessed as measuring increase in tail withdrawal latency at 10 mg/kg, sc at 55 degC measured at 20 mins peak time point by […] withdrawal assay; type: functional; procedure, shortened: as §4
Mu-type opioid receptor [21] = target: T1, Mu-type opioid receptor; assay: Displacement of [3H]-DAMGO from mu opioid receptor (unknown origin) expressed in CHO cells at 10 uM; type: cell-based
[22] = Toxicity in C57BL/6 mouse model assessed as charcoal distance travel at 15 mg/kg, sc measured after 3 hrs by gastrointestinal transit assay (reference value: 29.5 +/- 1 cm); type: organism-based; conditions: in vivo
[23] = HTLA230, filed as partial agonist

Mu-type opioid receptor (Mus musculus), sequence (P42866 whole entry): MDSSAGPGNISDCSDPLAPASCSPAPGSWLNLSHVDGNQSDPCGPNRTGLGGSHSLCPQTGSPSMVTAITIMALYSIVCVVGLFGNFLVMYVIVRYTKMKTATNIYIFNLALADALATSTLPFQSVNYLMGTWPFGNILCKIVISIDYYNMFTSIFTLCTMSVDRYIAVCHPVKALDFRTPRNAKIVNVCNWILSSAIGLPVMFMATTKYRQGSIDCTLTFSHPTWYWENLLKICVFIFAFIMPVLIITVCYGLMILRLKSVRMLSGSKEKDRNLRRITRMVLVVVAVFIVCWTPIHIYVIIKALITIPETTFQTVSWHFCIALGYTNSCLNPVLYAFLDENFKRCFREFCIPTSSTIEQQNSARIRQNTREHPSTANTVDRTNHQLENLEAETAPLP
T1 sequence (P35372 whole entry): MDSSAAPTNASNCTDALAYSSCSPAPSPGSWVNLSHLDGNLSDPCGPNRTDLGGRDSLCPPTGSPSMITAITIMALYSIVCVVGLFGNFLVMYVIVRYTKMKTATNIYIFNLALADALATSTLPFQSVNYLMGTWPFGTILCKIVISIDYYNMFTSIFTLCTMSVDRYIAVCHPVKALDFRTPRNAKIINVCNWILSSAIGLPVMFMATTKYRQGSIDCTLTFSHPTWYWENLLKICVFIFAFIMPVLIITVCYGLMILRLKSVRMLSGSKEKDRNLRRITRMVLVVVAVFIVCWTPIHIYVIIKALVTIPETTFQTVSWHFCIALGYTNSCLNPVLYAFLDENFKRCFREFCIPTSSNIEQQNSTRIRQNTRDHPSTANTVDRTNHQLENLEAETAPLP
Voltage-dependent L-type calcium channel subunit alpha-1C, sequence (P22002 whole entry): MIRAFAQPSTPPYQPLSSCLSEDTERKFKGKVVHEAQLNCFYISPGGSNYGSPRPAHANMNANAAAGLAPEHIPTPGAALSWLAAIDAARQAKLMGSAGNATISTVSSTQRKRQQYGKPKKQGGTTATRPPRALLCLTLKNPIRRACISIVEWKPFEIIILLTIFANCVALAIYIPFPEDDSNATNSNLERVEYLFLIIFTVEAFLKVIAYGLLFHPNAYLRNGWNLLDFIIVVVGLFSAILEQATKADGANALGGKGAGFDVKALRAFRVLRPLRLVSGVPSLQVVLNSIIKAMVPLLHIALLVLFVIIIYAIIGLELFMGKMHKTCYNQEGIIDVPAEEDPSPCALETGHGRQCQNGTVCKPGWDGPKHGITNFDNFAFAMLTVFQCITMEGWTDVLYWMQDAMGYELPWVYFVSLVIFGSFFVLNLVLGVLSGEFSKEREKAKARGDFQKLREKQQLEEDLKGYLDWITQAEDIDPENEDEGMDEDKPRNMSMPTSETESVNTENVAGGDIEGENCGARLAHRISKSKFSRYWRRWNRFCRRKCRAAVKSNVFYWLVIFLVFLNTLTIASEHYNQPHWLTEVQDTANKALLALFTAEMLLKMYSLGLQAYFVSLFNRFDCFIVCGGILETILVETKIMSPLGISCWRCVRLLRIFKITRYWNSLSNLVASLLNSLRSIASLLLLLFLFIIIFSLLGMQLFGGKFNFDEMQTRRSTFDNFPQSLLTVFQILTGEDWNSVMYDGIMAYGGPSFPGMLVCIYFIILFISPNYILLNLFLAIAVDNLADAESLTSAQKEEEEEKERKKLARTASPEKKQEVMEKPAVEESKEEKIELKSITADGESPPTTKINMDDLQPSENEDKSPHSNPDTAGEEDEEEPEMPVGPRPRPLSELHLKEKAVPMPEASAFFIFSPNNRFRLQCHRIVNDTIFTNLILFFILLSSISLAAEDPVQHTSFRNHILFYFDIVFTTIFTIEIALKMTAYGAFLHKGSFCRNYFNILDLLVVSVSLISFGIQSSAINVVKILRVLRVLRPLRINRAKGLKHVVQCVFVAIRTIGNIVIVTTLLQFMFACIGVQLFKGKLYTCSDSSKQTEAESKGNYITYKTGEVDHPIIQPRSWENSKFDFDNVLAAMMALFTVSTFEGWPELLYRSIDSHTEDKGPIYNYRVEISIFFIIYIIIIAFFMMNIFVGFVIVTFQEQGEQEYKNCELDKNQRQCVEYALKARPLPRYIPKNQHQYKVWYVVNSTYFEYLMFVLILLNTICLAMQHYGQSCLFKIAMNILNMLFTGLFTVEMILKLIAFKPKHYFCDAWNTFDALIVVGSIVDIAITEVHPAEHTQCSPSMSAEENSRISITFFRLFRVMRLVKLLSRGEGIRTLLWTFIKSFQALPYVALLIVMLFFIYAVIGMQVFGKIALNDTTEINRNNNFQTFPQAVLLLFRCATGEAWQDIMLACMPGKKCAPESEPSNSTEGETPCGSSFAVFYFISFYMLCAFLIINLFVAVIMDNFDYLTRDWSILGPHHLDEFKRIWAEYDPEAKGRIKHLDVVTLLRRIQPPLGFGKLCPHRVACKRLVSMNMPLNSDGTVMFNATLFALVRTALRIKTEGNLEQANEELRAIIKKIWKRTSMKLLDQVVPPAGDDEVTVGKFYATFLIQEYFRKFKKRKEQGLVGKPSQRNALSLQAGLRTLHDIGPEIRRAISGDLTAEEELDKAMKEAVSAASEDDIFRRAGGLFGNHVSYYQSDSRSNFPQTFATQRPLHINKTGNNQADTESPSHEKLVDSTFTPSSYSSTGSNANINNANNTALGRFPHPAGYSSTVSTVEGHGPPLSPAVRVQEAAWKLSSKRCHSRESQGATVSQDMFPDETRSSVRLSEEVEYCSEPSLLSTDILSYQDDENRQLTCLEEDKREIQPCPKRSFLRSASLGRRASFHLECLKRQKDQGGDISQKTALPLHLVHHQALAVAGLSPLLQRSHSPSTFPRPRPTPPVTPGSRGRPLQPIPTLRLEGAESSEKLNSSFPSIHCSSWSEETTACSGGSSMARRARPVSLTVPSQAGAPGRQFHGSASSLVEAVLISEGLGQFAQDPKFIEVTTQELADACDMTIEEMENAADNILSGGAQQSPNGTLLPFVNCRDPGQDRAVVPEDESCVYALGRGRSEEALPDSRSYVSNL

Row | Structure (SMILES) | Emax (Mu-type opioid receptor [1]; filed as agonist) [%] | pEC50 (Mu-type opioid receptor [2]) | Emax (Mu-type opioid receptor [3]; HTLA230) [%] | Emax (Mu-type opioid receptor [1]; filed as partial agonist) [%] | Emax [4] [%] | Activity [5] | Emax (Mu-type opioid receptor [6]) [%] | Emax (Mu-type opioid receptor [7]) [%] | pEC50 (Mu-type opioid receptor [8]) | Activity (Mu-type opioid receptor [9]) | Activity [10] | Emax (Mu-type opioid receptor [3]; [23]) [%] | Emax (Mu-type opioid receptor [11]) [%] | also measured
1 | CC[C@@H]1CN2CCc3c([nH]c4ccc(-c5ccoc5)c(OC)c34)[C@@H]2C[C@@H]1/C(=C\OC)C(=O)OC | 90.8 | 7.07 | < 20 |  |  |  |  |  |  |  |  |  |  | 
2 | CC[C@@H]1CN2CC[C@@]3(O)C(=Nc4cccc(C)c43)[C@@H]2C[C@@H]1/C(=C\OC)C(=O)OC |  | 8.28 |  | 108 | 20 | Active | 60 | < 20 | 4.98 | Active | Active | 110 | 31 | 
3 | CC[C@@H]1CN2CC[C@@]3(O)C(=Nc4ccc(-c5ccccc5)c(OC)c43)[C@@H]2C[C@@H]1/C(=C\OC)C(=O)OC | 88.7 | 6.98 | < 20 |  |  |  |  |  |  |  |  |  |  | 
4 | CC[C@@H]1CN2CC[C@@]3(O)C(=Nc4cccc(OC)c43)[C@@H]2C[C@@H]1/C(=C\OC)C(=O)OC | 95.5 |  | < 20 |  |  |  |  |  |  |  |  |  |  | 
5 | CC[C@@H]1CN2CCc3c([nH]c4cccc(-c5ccccc5)c34)[C@@H]2C[C@@H]1/C(=C\OC)C(=O)OC | 46.1 | 7.08 | < 20 |  |  |  |  |  |  |  |  |  |  | 
6 | CC[C@@H]1CN2CC[C@@]3(O)C(=Nc4cccc(-c5ccoc5)c43)[C@@H]2C[C@@H]1/C(=C\OC)C(=O)OC |  | 8.14 |  | 106 | 20 | Active | 60 | < 20 | 4.96 | Active | Active | 45 | 31 | Activity [12]: Non-Toxic; ED50 (Mus musculus [13]): 3.05 mg/kg; Activity [14]: Toxic; MPE (Mus musculus [15]): 87%; Activity (Mus musculus [16]): Active; Activity [17]: Non-Toxic; Activity [18]: Non-Toxic; Activity [19]: Non-Toxic; MPE (Mus musculus [20]): 100%; pKi (Mu-type opioid receptor [21]): 8.22; Activity [22]: 30.8 cm
7 | CC[C@@H]1CN2CC[C@@]3(O)C(=Nc4cccc(-c5ccccc5)c43)[C@@H]2C[C@@H]1/C(=C\OC)C(=O)OC |  | 7.44 |  | 108 | 20 | Active | 60 | < 20 | 4.72 | Active | Active | 283 | 31 | 
8 | CC[C@@H]1CN2CC[C@@]3(O)C(=Nc4c(C)ccc(OC)c43)[C@@H]2C[C@@H]1/C(=C\OC)C(=O)OC | 69.3 | 7.95 | < 20 |  |  |  |  |  |  |  |  |  |  | 
9 | CC[C@@H]1CN2CCc3c([nH]c4c(-c5ccccc5)ccc(OC)c34)[C@@H]2C[C@@H]1/C(=C\OC)C(=O)OC | 50.4 | 5.95 | < 20 |  |  |  |  |  |  |  |  |  |  | 
10 | CC[C@@H]1CN2CCc3c([nH]c4ccc(-c5ccccc5)c(OC)c34)[C@@H]2C[C@@H]1/C(=C\OC)C(=O)OC | 73.9 | 5.42 | < 20 |  |  |  |  |  |  |  |  |  |  | 
